Measurements as given in ChEMBL document CHEMBL4376857, “Discovery of Selective Inhibitors of Endoplasmic Reticulum Aminopeptidase 1” (J Med Chem, 2020).
Calls of active or inactive are those of the source. The rule behind the calls is not given here.

How the values were obtained:
[1] = molecular target: T1, Leucyl-cystinyl aminopeptidase (Mus musculus, UniProt Q8C129); assay: Inhibition of recombinant mouse C-terminal His6-tagged IRAP expressed in baculovirus infected BTA-TN-5B1-4 insect cells using L-AMC as substrate measured after 1 hr by fluorescence assay
T1 sequence (Q8C129 whole entry): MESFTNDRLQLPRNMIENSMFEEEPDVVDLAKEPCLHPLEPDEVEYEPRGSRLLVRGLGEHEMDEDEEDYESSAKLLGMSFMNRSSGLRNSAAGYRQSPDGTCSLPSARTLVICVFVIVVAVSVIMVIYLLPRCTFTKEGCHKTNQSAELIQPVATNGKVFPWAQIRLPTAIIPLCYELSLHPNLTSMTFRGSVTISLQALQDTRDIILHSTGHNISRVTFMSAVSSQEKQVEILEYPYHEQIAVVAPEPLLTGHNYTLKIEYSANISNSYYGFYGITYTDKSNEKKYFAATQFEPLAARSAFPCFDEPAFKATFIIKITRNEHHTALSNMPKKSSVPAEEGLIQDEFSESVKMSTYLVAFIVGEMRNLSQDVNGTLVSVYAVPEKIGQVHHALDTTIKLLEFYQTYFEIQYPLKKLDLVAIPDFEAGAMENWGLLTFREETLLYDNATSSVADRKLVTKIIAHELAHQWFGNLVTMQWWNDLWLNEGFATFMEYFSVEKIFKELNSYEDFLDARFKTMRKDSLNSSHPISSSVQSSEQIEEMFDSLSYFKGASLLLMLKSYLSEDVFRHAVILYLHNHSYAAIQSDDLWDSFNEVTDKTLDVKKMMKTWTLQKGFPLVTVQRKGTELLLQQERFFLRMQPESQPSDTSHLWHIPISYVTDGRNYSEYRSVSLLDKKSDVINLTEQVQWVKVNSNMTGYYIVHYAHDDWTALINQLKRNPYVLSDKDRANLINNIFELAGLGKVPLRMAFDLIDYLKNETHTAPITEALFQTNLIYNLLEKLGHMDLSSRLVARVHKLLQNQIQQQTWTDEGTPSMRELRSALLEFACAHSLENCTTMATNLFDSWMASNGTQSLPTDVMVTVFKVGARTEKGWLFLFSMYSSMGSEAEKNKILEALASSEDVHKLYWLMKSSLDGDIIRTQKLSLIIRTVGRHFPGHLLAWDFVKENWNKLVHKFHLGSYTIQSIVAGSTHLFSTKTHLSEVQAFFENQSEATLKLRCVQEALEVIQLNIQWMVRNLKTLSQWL

[2] = molecular target: T2, Antigen peptide transporter 1/2 (Homo sapiens) (UniProt Q03518+Q03519); assay: (§1) Inhibition of TAP1/2 in human HeLa cells stably expressing H-2 Kb infected with vaccinia virus containing Ub-SIINFEKL epitope assessed as suppression of Ub-SIINFEKL binding to MHC1 H-2 Kb at cell surface by measuring reduction in 25D1 staining measured after 16 to 24 hrs by flow cytometric method; assay type: cell-based
[3] = molecular target: T2, Antigen peptide transporter 1/2 (Homo sapiens); assay: as §1, with “staining at 50 uM” for “staining”; assay type: cell-based
[4] = molecular target: T3, Endoplasmic reticulum aminopeptidase 1 (Homo sapiens, UniProt Q9NZ08); assay: Inhibition of recombinant human C-terminal His6-tagged ERAP1 expressed in baculovirus infected BTA-TN-5B1-4 insect cells using L-AMC as substrate measured after 1 hr by fluorescence assay
T3 sequence (Q9NZ08 whole entry): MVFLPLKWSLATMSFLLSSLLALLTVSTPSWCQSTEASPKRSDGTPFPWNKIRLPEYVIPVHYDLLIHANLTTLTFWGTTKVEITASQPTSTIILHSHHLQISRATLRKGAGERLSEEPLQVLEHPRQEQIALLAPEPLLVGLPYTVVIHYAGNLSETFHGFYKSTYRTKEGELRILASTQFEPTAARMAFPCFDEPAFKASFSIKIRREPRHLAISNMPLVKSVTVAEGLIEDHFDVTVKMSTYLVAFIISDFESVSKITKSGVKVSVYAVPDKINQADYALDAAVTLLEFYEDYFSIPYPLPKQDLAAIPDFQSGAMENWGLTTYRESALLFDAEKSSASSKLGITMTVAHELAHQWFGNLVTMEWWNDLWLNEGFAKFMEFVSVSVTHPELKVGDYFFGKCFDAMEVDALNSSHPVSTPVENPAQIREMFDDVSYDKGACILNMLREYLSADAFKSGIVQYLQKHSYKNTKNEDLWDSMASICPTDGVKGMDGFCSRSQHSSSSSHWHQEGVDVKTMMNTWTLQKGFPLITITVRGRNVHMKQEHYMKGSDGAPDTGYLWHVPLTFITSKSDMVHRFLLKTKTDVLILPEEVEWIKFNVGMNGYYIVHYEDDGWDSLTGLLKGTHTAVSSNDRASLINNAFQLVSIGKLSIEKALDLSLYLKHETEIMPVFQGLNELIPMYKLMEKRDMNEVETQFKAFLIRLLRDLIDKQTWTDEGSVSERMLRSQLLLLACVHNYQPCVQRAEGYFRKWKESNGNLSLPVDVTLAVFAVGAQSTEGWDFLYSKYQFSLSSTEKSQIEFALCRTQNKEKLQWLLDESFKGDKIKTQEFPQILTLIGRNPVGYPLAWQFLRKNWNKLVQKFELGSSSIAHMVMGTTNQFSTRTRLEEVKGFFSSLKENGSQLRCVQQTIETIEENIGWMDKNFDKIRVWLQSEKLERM

[5] = molecular target: T3, Endoplasmic reticulum aminopeptidase 1; assay: (§2) Competitive inhibition of recombinant human C-terminal His6-tagged ERAP1 expressed in baculovirus infected BTA-TN-5B1-4 insect cells using varying levels of L-pNA as substrate incubated for 1 hr and measured for 5 to 10 mins by […] Michaelis-Menten equation analysis
[6] = Activation of recombinant human C-terminal His6-tagged ERAP1 5-SNP mutant expressed in baculovirus infected BTA-TN-5B1-4 insect cells using L-AMC as substrate measured after 1 hr by fluorescence assay
[7] = molecular target: T3, Endoplasmic reticulum aminopeptidase 1; assay: Competitive inhibition of recombinant human C-terminal His6-tagged ERAP1 expressed in baculovirus infected BTA-TN-5B1-4 insect cells using varying levels of LVAFKARKF as substrate measured at 2.5 mins interval for 20 mins by ABTS reagent based horseradish peroxidase-coupled Michaelis-Menten equation analysis
[8] = molecular target: T3, Endoplasmic reticulum aminopeptidase 1; assay: Activation of recombinant human C-terminal His6-tagged ERAP1 expressed in baculovirus infected BTA-TN-5B1-4 insect cells using L-AMC as substrate measured after 1 hr by fluorescence assay
[9] = Activation of recombinant human C-terminal His6-tagged ERAP1 allele 2 mutant expressed in baculovirus infected BTA-TN-5B1-4 insect cells using L-AMC as substrate measured after 1 hr by fluorescence assay
[10] = molecular target: T3, Endoplasmic reticulum aminopeptidase 1; assay: Activation of recombinant human C-terminal His6-tagged ERAP1 expressed in baculovirus infected BTA-TN-5B1-4 insect cells at 10.7 uM using L-AMC as substrate measured after 1 hr by fluorescence assay relative to control
[11] = molecular target: T3, Endoplasmic reticulum aminopeptidase 1; assay: as §1, with “ERAP1” for “TAP1/2”, “ss-LEQLE-SIINFEKL” for “Ub-SIINFEKL”; assay type: cell-based
[12] = Activation of recombinant human C-terminal His6-tagged ERAP1 allele 3 mutant expressed in baculovirus infected BTA-TN-5B1-4 insect cells using L-AMC as substrate measured after 1 hr by fluorescence assay
[13] = molecular target: T3, Endoplasmic reticulum aminopeptidase 1; assay: as §2, with “Activation” for “Competitive inhibition”, “cells assessed as increase in Vmax/[…] ratio” for “cells”, “analysis relative to control” for “analysis”
Summary of the method: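 ERAP1 initial rates measured under steady-state conditions with the chromogenic substrate leucine p-nitroanilide (L-pNA), allowing a wide substrate range, across several compound concentrations. Rate-versus-substrate curves were fit to an allosteric Michaelis-Menten equation with a Hill coefficient to give V_max and K_half at each compound level. Activity was expressed as V_max/K_half relative to no-compound control.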

[14] = molecular target: T3, Endoplasmic reticulum aminopeptidase 1; assay: Inhibition of recombinant human C-terminal His6-tagged ERAP1 expressed in baculovirus infected BTA-TN-5B1-4 insect cells using WRCYEKMALK as substrate measured after 10 mins by LC-MS analysis

O=C(O)c1ccc(Cl)c(S(=O)(=O)Nc2cc(C(F)(F)F)ccc2N2CCCCC2)c1
IC50 [1]: > 200 µM

COc1ccc(C(=O)O)cc1S(=O)(=O)Nc1cc(C)ccc1N1CCCCC1
IC50 [1]: > 200 µM

COc1ccc(C(=O)O)cc1S(=O)(=O)Nc1cc(F)ccc1N1CCCCC1
IC50 [1]: > 200 µM

COC(=O)c1ccc(OC)c(S(=O)(=O)Nc2cc(C(F)(F)F)ccc2N2CCCCC2)c1
IC50 [1]: > 200 µM | inhibition [2]: Active

CC(C)C[C@H](N)CS
inhibition [3]: inactive

O=C(O)c1cccc(S(=O)(=O)Nc2cc(C(F)(F)F)ccc2N2CCCCC2)c1
IC50 [1]: > 200 µM

COc1ccc(C(=O)O)cc1S(=O)(=O)Nc1ccccc1N1CCCCC1
IC50 [1]: > 200 µM

O=C(O)c1ccc(Br)c(S(=O)(=O)Nc2cc(C(F)(F)F)ccc2N2CCCCC2)c1
IC50 [1]: > 200 µM

N=C(NCCc1c[nH]c2ccccc12)NS(=O)(=O)c1cc(F)ccc1F
IC50 [4]: 9.2 µM | inhibition [3]: Active | Ki [5]: 51.7 µM

COc1ccc(C(=O)O)cc1S(=O)(=O)Nc1cc(C(F)(F)F)ccc1N1CCCCC1
AC50 [6]: 2.7 µM | Ki [7]: 3.8 µM | AC50 [8]: 4.1 µM | AC50 [9]: 0.88 µM | Activity [10]: > 40% | IC50 [11]: 1 µM | inhibition (INH) ([1]; mouse, 1 h): Not Active | AC50 [12]: 3.1 µM | inhibition [3]: inactive | fold change (FC) [13]: < 1.8 | IC50 [14]: 5.3 µM

COc1ccc(C(=O)O)cc1S(=O)(=O)Nc1cc(C(F)(F)F)ccc1N1CCN(C)CC1
IC50 [1]: > 200 µM
